Assay results reported in article PMC5856478 (Biochemistry, 2018).
“Also recorded” adds a separate entry of the source. No end group written: not given here.

Key:
Grx1 [1] = target: T1, Grx1 (Homo sapiens, UniProt P35754); assay: Grx1 de-glutathionylation enzyme assay; type: biochemical
T1 sequence (P35754 1-106): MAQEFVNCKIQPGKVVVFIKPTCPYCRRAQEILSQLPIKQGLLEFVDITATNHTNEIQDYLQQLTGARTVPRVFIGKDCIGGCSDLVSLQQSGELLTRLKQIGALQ
Summary of the method: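 Coupled assay: Grx1 (40 ng) reduces Cys-SSG (100 μM), and glutathione reductase recycles the resulting GSSG while oxidising NADPH. Buffer was 0.1 M phosphate pH 7.4 with 1 mM EDTA, BSA, 0.2 mM NADPH, yeast GR (4 units) and 0.25 mM GSH. Grx1 was incubated with peptide at 10–200 μM. NADPH loss was followed at 340 nm. Initial rates were converted to percent inhibition, and values are mean ± SD, n=3 independent experiments.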

[2] = not told
Trx1-Ask1 interaction = assay: Co-immunoprecipitation of Ask1 and Trx1 in cells; type: cell-based; settings: MDA-MB-231 cells, 6 h; co-IP
Ask1 = Ask1 phosphorylation, Western blotting; type: cell-based; settings: MDA-MB-231 cells, 6 h
Summary of the method: (§1)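 MDA-MB-231 cells in 6 cm dishes were exposed to the test peptide, a TAT-only peptide, a scrambled-order (reverse) TAT peptide or a reference Trx1 inhibitor at 37 °C for 6 h. Cells were then lysed in TBST with 0.1% Triton X-100, 50 mM NaF and EDTA-free protease inhibitors. Equal protein was run on SDS-PAGE and blotted to PVDF. Primary antibodies (p-Ask1 Thr845, p-JNK Thr183/Tyr185, p-p38 Thr180/Tyr182, p-AMPK Thr172, GRP78, plus total proteins) were applied overnight at 4 °C, followed by HRP secondary and chemiluminescence. Data come from two or three independent experiments.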

JNK = JNK phosphorylation, Western blotting; type: cell-based; settings: MDA-MB-231 cells, 100 μM, 6 h
Summary of the method: as §1

p53 = p53 stabilization, Western blotting; type: cell-based; settings: 100 μM, 6 h
p38 = p38 phosphorylation, Western blotting; type: cell-based; settings: MDA-MB-231 cells, 100 μM, 6 h
Summary of the method: as §1

GRP78 = GRP78 induction; type: cell-based; settings: MDA-MB-231 cells, 100 μM, 6 h
Summary of the method: as §1

AMPK = AMPK phosphorylation, Western blotting; type: cell-based; settings: MDA-MB-231 cells, 100 μM, 6 h
Summary of the method: as §1

MDA-MB-231 cells = assay: Cell viability, Trypan blue assay; type: cell-based; settings: 48 h, 37 °C, n= 2 independent experiments
Summary of the method: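 Viability was scored by Trypan blue exclusion. MDA-MB-231 cells in 6-well plates were treated with the TAT-fused test peptide, a reverse-sequence TAT control or a reference Trx1 inhibitor for 48 h at 37 °C. Cells were washed with PBS, trypsinised and resuspended in medium. They were mixed with 0.4% trypan blue and counted on an automated cell counter. Results are mean ± SD of 2 independent experiments.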

[3] = ref [45], [46]; cited from earlier work
Trx1 [4] = settings: ref [44]; cited from earlier work
Trx1 [5] = target: T2, Trx1 (Homo sapiens, UniProt P10599); assay: Phage display selection; type: binding; settings: trial 3; bait Trx1; elution with 1GP3; three rounds of bio-panning; DTT 1 mM
T2 sequence (P10599 1-105): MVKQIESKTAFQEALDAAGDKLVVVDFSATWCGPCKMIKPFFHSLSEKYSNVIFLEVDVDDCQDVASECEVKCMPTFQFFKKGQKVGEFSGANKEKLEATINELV

Grx1 [6] = target: T1, Grx1; assay: Phage display selection; type: binding; settings: trial 2; bait Grx1; elution with 1GP3; three rounds of bio-panning; DTT 1 mM
human Grx1 = settings: ref [53]; cited from earlier work
[7] = target: T3, glutaredoxin 1 (Grx1), human, His-tagged, purified (human, UniProt P35754 1-106); assay: SPR
T3 sequence (looked up): T1 sequence (P35754 1-106)

[8] = target: T3, glutaredoxin 1 (Grx1), human, …; assay: pull-down
[9] = target: T4, thioredoxin 1 (Trx1), human, His-tagged, purified (human, UniProt P10599 1-105); assay: pull-down
T4 sequence (looked up): T2 sequence (P10599 1-105)

[10] = target: T3, glutaredoxin 1 (Grx1), human, …; assay: BLI
[11] = target: T4, thioredoxin 1 (Trx1), human, …; assay: BLI

## SHYNYKV [1GP2]
Grx1 [1]; Cys-SSG 100 μM substrate, 0.1 M phosphate pH 7.4, peptide 10–200 μM
  Inhibition of Grx1 de-glutathionylation: did not have any inhibitory activity

## ETRWPNT [2GTP1]
Grx1 [1]
  IC50: 11 µM
[2]
  Cell permeability: poor cell permeability

## CCC(C)SSc1ncc[nH]1 (centres unmarked) [PX-12, sec-butyl 2-imidazoylyl disulfide]
Trx1-Ask1 interaction
  Disruption of Trx1-Ask1 interaction in cells: disrupted the Trx1-Ask1 interaction
Ask1
  Ask1 phosphorylation: activated Ask1 by phosphorylation
JNK
  JNK phosphorylation: induced JNK phosphorylation
p53; MCF7 cells (wild-type p53, high Trx1)
  p53 stabilization: induced p53 stabilization
p53; MDA-MB-231 cells (mutant p53 R280K)
  p53 stabilization: strong stabilization of mutant p53
p38
  p38 phosphorylation: without p38 phosphorylation
GRP78
  GRP78 induction: induced expression of GRP78
AMPK
  AMPK phosphorylation: phosphorylation of AMPK
MDA-MB-231 cells
  Cell viability: significantly decreased viability; also recorded: potent cytotoxicity
[3]
  Anti-tumor activity in clinical evaluation: low anti-tumor activity
Trx1 [4]
  Cys residues of Trx1 oxidized or modified: catalytic C32 and redox-sensitive C73

## ANHTMQV [1GP3]
Grx1 [1]
  IC50: 46 µM

## RFADPRL [2TP2]
Trx1 [5]
  # of colony: 1

## SLKTTMP [2TP3]
Trx1 [5]
  # of colony: 1

## SVGSFSM [2GP1]
Grx1 [6]
  # of colony: 1

## N[C@@H](CCC(=O)N[C@@H](CS)C(=O)NCC(=O)O)C(=O)O [reduced glutathione]
Human Grx1
  Binding affinity with human Grx1: does not have significant binding affinity

## AMYSRGT [2TP1]
Trx1 [5]
  # of colony: 2

## GRYAIPL [2GP2]
Grx1 [6]
  # of colony: 2

## ANHTMQV (not fully specified (N-terminus); also: biotin, position not given here) [biotin-1GP3]
[7]
  Kd: 38 ± 2 µM

## SHYNYKV (not fully specified (N-terminus); also: biotin, position not given here) [biotin-1GP2]
[8]
  binding result: binds

## ETRWPNT [non-biotinylated 2GTP1]
[9]
  binding result: binds

## ETRWPNT (not fully specified (N-terminus); also: biotinylated, position not given here) [biotinylated 2GTP1 peptide (biotin-2GTP1)]
[10]
  Kd: 1.2 µM
[11]
  Kd: 2.5 µM
